Measurements: ChEMBL document CHEMBL3808334, “Synthesis and in vitro evaluation of novel triazine analogues as anticancer agents and their interaction studies with bovine serum albumin” (Eur J Med Chem, 2016)

Tests used:
Assay type in all cases: functional
NCI-H322M = assay: Growth inhibition of human NCI-H322M cells incubated for 48 hrs by sulforhodamine B assay
Method in brief: (§1)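 Cells were plated at 5,000–40,000 per well according to doubling time and preincubated 24 h at 37 °C in 5% CO2; time-zero plates were then TCA-fixed. Five concentrations (10-fold or ½-log dilutions, DMSO stock) were incubated 48 h. Cells were TCA-fixed, stained with 0.4% SRB and read at 515 nm. GI50 was taken where [(Ti−Tz)/(C−Tz)]×100 = 50.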

[1] = Growth inhibition of human HCC2998 cells incubated for 48 hrs by sulforhodamine B assay; details: HCC 2998, 48 h
Method in brief: (§2)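 Cells seeded at 5,000–40,000/well according to doubling time and preincubated 24 h at 37 °C, 5% CO2. Time-zero plates were TCA-fixed. DMSO concentrate was diluted in medium with 50 µg/ml gentamicin to give five concentrations (10-fold or ½ log steps), then exposed 48 h. Cells were TCA-fixed, stained with 0.4% SRB and read at 515 nm. Percent growth was taken against time-zero and control; GI50, TGI and LC50 derived.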

[2] = Growth inhibition of human TK10 cells incubated for 48 hrs by sulforhodamine B assay; details: TK-10, 48 h; method in brief: as §1
[3] = Growth inhibition of human UACC62 cells assessed as cell growth at 10^-8 M incubated for 48 hrs by sulforhodamine B assay; details: UACC-62, 48 h, read-out: Activity
[4] = Growth inhibition of human OVCAR5 cells assessed as cell growth at 10^-8 M incubated for 48 hrs by sulforhodamine B assay; details: OVCAR-5, 48 h, read-out: Activity
[5] = Growth inhibition of human PC3 cells assessed as cell growth at 10^-8 M incubated for 48 hrs by sulforhodamine B assay; details: PC-3, 48 h, read-out: Activity
[6] = Growth inhibition of human RXF393 cells assessed as cell growth at 10^-5 M incubated for 48 hrs by sulforhodamine B assay; details: RXF 393, 48 h, read-out: Activity
[7] = Growth inhibition of human UO31 cells assessed as cell growth at 10^-5 M incubated for 48 hrs by sulforhodamine B assay; details: UO-31, 48 h, read-out: Activity
[8] = Growth inhibition of human HCT15 cells assessed as cell growth at 10^-4 M incubated for 48 hrs by sulforhodamine B assay; details: HCT-15, 48 h, read-out: Activity; method in brief: as §2
[9] = Growth inhibition of human SF295 cells assessed as cell growth at 10^-4 M incubated for 48 hrs by sulforhodamine B assay; details: SF-295, 48 h, read-out: Activity
U-251 [10] = assay: Growth inhibition of human U251 cells assessed as cell growth at 10^-4 M incubated for 48 hrs by sulforhodamine B assay; details: U-251, 48 h, read-out: Activity
[11] = Growth inhibition of human SKOV3 cells assessed as cell growth at 10^-7 M incubated for 48 hrs by sulforhodamine B assay; details: SK-OV-3, 48 h, read-out: Activity
[12] = Growth inhibition of human HOP62 cells assessed as cell growth at 10^-8 M incubated for 48 hrs by sulforhodamine B assay; details: HOP-62, 48 h, read-out: Activity
ACHN = assay: Growth inhibition of human ACHN cells assessed as cell growth at 10^-7 M incubated for 48 hrs by sulforhodamine B assay; details: read-out: Activity
Method in brief: (§3)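 Five-dose assay: five concentrations from 10-fold or ½-log serial dilutions. Cells are plated at 5,000–40,000 per well according to doubling time, grown 24 h, then exposed 48 h at 37 °C, 5% CO₂. Fixed with cold 50% TCA (final addition) for 60 min at 4 °C and stained with 0.4% SRB in 1% acetic acid. Bound dye is solubilized in 10 mM Tris base and read at 515 nm. GI₅₀ is where [(Ti−Tz)/(C−Tz)]×100 = 50, with a time-zero plate as Tz.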

[13] = Growth inhibition of human BT549 cells assessed as cell growth at 10^-7 M incubated for 48 hrs by sulforhodamine B assay; details: BT-549, 48 h, read-out: Activity; method in brief: as §3
KM12 = assay: Growth inhibition of human KM12 cells assessed as cell growth at 10^-8 M incubated for 48 hrs by sulforhodamine B assay; details: KM12, 48 h, read-out: Activity
[14] = Growth inhibition of human SF539 cells assessed as cell growth at 10^-8 M incubated for 48 hrs by sulforhodamine B assay; details: SF-539, 48 h, read-out: Activity
U-251 [15] = assay: Growth inhibition of human U251 cells assessed as cell growth at 10^-6 M incubated for 48 hrs by sulforhodamine B assay; details: U-251, 48 h, read-out: Activity
[16] = Growth inhibition of human Caki1 cells assessed as cell growth at 10^-6 M incubated for 48 hrs by sulforhodamine B assay; details: CAKI-1, 48 h, read-out: Activity; method in brief: as §2
[17] = Growth inhibition of human RPMI8226 cells assessed as cell growth at 10^-5 M incubated for 48 hrs by sulforhodamine B assay; details: RPMI-8226, 48 h, read-out: Activity
SR = assay: Growth inhibition of human SR cells assessed as cell growth at 10^-5 M incubated for 48 hrs by sulforhodamine B assay; details: read-out: Activity
NCI-H460 = assay: Growth inhibition of human NCI-H460 cells assessed as cell growth at 10^-5 M incubated for 48 hrs by sulforhodamine B assay; details: NCI-H460, 48 h, read-out: Activity
[18] = Growth inhibition of human SW620 cells assessed as cell growth at 10^-5 M incubated for 48 hrs by sulforhodamine B assay; details: SW-620, 48 h, read-out: Activity
[19] = Growth inhibition of human SF268 cells assessed as cell growth at 10^-5 M incubated for 48 hrs by sulforhodamine B assay; details: SF-268, 48 h, read-out: Activity
M14 = assay: Growth inhibition of human M14 cells assessed as cell growth at 10^-5 M incubated for 48 hrs by sulforhodamine B assay; details: M14, 48 h, read-out: Activity
[20] = Growth inhibition of human OVCAR5 cells assessed as cell growth at 10^-5 M incubated for 48 hrs by sulforhodamine B assay; details: OVCAR-5, 48 h, read-out: Activity
[21] = Growth inhibition of human SF295 cells assessed as cell growth at 10 uM incubated for 48 hrs by sulforhodamine B assay; details: SF-295, 48 h, read-out: Activity
[22] = Growth inhibition of human melanoma cells incubated for 48 hrs by sulforhodamine B assay; details: Melanoma cell; for CC50: read-out: LC50 (the source's name)
K562 = assay: Growth inhibition of human K562 cells assessed as cell growth at 10^-4 M incubated for 48 hrs by sulforhodamine B assay; details: K562, 48 h, read-out: Activity
[23] = read-out: LC50 (the source's name)
[24] = read-out: pLC50 (the source's name) (converted)

Fc1ccc(-c2nc(Nc3ccc(-c4nc5ccccc5[nH]4)cc3)nc(N3CCOCC3)n2)cc1
GI50 (NCI-H322M; read-out: GI50): 3.62 µM
CC50 (NCI-H322M; [23]): > 100 µM
TGI (NCI-H322M; read-out: TGI): > 100 µM
GI50 (NCI-H322M; read-out: pGI50 (converted)): 3.63 µM
CC50 (NCI-H322M; [24]): > 100 µM
TGI (NCI-H322M; read-out: pTGI (converted)): > 100 µM
GI50 ([1]; read-out: GI50): 3.09 µM
CC50 [1, 23]: > 100 µM
TGI ([1]; read-out: TGI): > 100 µM
GI50 ([1]; read-out: pGI50 (converted)): 3.09 µM
CC50 [1, 24]: > 100 µM
TGI ([1]; read-out: pTGI (converted)): > 100 µM
GI50 ([2]; read-out: GI50): 2.91 µM
CC50 [2, 23]: > 100 µM
TGI ([2]; read-out: TGI): 8.54 µM
GI50 ([2]; read-out: pGI50 (converted)): 2.88 µM
CC50 [2, 24]: > 100 µM
TGI ([2]; read-out: pTGI (converted)): 8.51 µM
growth at 0.01 µM [3]: 91%
growth at 0.01 µM [4]: 93%
growth at 0.01 µM [5]: 100%
growth at 10 µM [6]: -37%
growth at 10 µM [7]: -30%
growth at 100 µM [8]: -13%
growth at 100 µM [9]: -35%
growth at 100 µM (U-251 [10]): -33%
growth at 0.1 µM [11]: 98%
growth at 0.01 µM [12]: 98%
growth at 0.1 µM (ACHN): 95%
growth at 0.1 µM [13]: 97%
growth at 0.01 µM (KM12): 95%
growth at 0.01 µM [14]: 98%
growth at 1 µM (U-251 [15]): 70%
growth at 1 µM [16]: 87%
growth at 10 µM [17]: -17%
growth at 10 µM (SR): -15%
growth at 10 µM (NCI-H460): -22%
growth at 10 µM [18]: -47%
growth at 10 µM [19]: 3%
growth at 10 µM (M14): -62%
growth at 10 µM [20]: -5%
growth at 10 µM [21]: -63.5%
GI50 [22]: 1.91 µM
TGI [22]: 4.04 µM
CC50 [22]: 7.43 µM

Clc1ccc(-c2nc(Nc3ccc(-c4nc5ccccc5[nH]4)cc3)nc(N3CCOCC3)n2)cc1
GI50 (NCI-H322M; read-out: GI50): 0.303 µM
TGI (NCI-H322M; read-out: TGI): 1.07 µM
GI50 (NCI-H322M; read-out: pGI50 (converted)): 0.302 µM
TGI (NCI-H322M; read-out: pTGI (converted)): 1.07 µM
GI50 ([1]; read-out: GI50): 0.358 µM
GI50 ([1]; read-out: pGI50 (converted)): 0.355 µM
GI50 ([2]; read-out: GI50): 1.96 µM
CC50 [2, 23]: 5.97 µM
TGI ([2]; read-out: TGI): 3.42 µM
GI50 ([2]; read-out: pGI50 (converted)): 1.95 µM
CC50 [2, 24]: 6.03 µM
TGI ([2]; read-out: pTGI (converted)): 3.39 µM
growth at 0.01 µM [3]: 94%
growth at 0.01 µM [4]: 97%
growth at 0.01 µM [5]: 98%
growth at 10 µM [6]: -79%
growth at 10 µM [7]: -86%
growth at 100 µM (K562): -29%
growth at 100 µM [8]: -10%
growth at 100 µM [9]: -10%
growth at 100 µM (U-251 [10]): -44%
growth at 0.1 µM [11]: 99%
growth at 0.01 µM [12]: 91%
growth at 0.1 µM (ACHN): 99%
growth at 0.1 µM [13]: 93%
growth at 0.01 µM (KM12): 98%
growth at 0.01 µM [14]: 98%
growth at 1 µM (U-251 [15]): -56%
growth at 1 µM [16]: 76%
growth at 10 µM [17]: -51%
growth at 10 µM (SR): -21%
growth at 10 µM (NCI-H460): -73%
growth at 10 µM [18]: -79%
growth at 10 µM [19]: -80%
growth at 10 µM (M14): -85%
growth at 10 µM [20]: -79%
growth at 10 µM [21]: -94.4%
GI50 [22]: 1.07 µM
TGI [22]: 2.48 µM
CC50 [22]: 5.79 µM

c1ccc2[nH]c(-c3ccc(Nc4nc(N5CCCCC5)nc(N5CCOCC5)n4)cc3)nc2c1
GI50 (NCI-H322M; read-out: GI50): 4.72 µM
CC50 (NCI-H322M; [23]): > 100 µM
TGI (NCI-H322M; read-out: TGI): > 100 µM
GI50 (NCI-H322M; read-out: pGI50 (converted)): 4.68 µM
CC50 (NCI-H322M; [24]): > 100 µM
TGI (NCI-H322M; read-out: pTGI (converted)): > 100 µM
GI50 ([1]; read-out: GI50): 3.74 µM
CC50 [1, 23]: > 100 µM
TGI ([1]; read-out: TGI): > 100 µM
GI50 ([1]; read-out: pGI50 (converted)): 3.72 µM
CC50 [1, 24]: > 100 µM
TGI ([1]; read-out: pTGI (converted)): > 100 µM
GI50 ([2]; read-out: GI50): 3.21 µM
CC50 [2, 23]: > 100 µM
TGI ([2]; read-out: TGI): 9.26 µM
GI50 ([2]; read-out: pGI50 (converted)): 3.24 µM
CC50 [2, 24]: > 100 µM
TGI ([2]; read-out: pTGI (converted)): 9.33 µM
growth at 0.01 µM [3]: 96%
growth at 0.01 µM [4]: 101%
growth at 0.01 µM [5]: 96%
growth at 10 µM [6]: -43%
growth at 10 µM [7]: -35%
growth at 100 µM (K562): 1%
growth at 100 µM [8]: -22%
growth at 100 µM [9]: -56%
growth at 100 µM (U-251 [10]): -56%
growth at 0.1 µM [11]: 101%
growth at 0.01 µM [12]: 96%
growth at 0.1 µM (ACHN): 95%
growth at 0.1 µM [13]: 95%
growth at 0.01 µM (KM12): 101%
growth at 0.01 µM [14]: 99%
growth at 1 µM (U-251 [15]): 76%
growth at 1 µM [16]: 87%
growth at 10 µM [17]: -19%
growth at 10 µM (SR): -14%
growth at 10 µM (NCI-H460): -26%
growth at 10 µM [18]: -29%
growth at 10 µM [19]: 5%
growth at 10 µM (M14): -45%
growth at 10 µM [20]: 16%
growth at 10 µM [21]: -51.4%
GI50 [22]: 1.95 µM
TGI [22]: 4.18 µM
CC50 [22]: 11.8 µM
